Assay results published in ChEMBL document CHEMBL3112486, “Novel class of benzoic acid ester derivatives as potent PDE4 inhibitors for inhaled administration in the treatment of respiratory diseases” (J Med Chem, 2014).
Values belong to the compound of their own block, whether it stands above or below them. Calls of active or inactive are those of the source. No cut-off for these calls is given here.

Experiments:
[1] = n-Octanol-buffer partition coefficient, log D of the compound at pH 7.4 by shake-flask method
[2] = Plasma protein binding in rat at 5 uM after 5 hrs by LC-MS/MS analysis; assay type: ADME, cell-free; details: read-out: PPB (converted)
In short: (§1)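 Equilibrium dialysis: plasma spiked at 5 μM (from 500 μM stock) dialysed against phosphate buffer pH 7.4 for 5 h at 37 °C with slow rotation. Samples extracted with ACN/MeOH containing verapamil internal standard, centrifuged, and analysed by LC−MS/MS.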

[3] = Metabolic stability in rat plasma assessed as compound remaining at 5 uM after 1 hr by LC-MS/MS analysis; assay type: ADME, cell-free; details: read-out: Stability
In short: (§2)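 Compound from 5 mM DMSO stock added to plasma at 5 μM final and incubated at 37 °C up to 120 min. Aliquots taken at 0, 15, 30, 60, 90, 120 min and quenched with 2 volumes of chilled acetonitrile, then centrifuged.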

[4] = Metabolic stability in human plasma assessed as compound remaining at 5 uM after 1 hr by LC-MS/MS analysis; assay type: ADME, cell-free; details: read-out: Stability; in short: as §2
[5] = biological target: 3',5'-cyclic-AMP phosphodiesterase 4B (Homo sapiens) (UniProt Q07343); details: Sf9
Sequence of 3',5'-cyclic-AMP phosphodiesterase 4B (Homo sapiens) (Q07343 whole entry): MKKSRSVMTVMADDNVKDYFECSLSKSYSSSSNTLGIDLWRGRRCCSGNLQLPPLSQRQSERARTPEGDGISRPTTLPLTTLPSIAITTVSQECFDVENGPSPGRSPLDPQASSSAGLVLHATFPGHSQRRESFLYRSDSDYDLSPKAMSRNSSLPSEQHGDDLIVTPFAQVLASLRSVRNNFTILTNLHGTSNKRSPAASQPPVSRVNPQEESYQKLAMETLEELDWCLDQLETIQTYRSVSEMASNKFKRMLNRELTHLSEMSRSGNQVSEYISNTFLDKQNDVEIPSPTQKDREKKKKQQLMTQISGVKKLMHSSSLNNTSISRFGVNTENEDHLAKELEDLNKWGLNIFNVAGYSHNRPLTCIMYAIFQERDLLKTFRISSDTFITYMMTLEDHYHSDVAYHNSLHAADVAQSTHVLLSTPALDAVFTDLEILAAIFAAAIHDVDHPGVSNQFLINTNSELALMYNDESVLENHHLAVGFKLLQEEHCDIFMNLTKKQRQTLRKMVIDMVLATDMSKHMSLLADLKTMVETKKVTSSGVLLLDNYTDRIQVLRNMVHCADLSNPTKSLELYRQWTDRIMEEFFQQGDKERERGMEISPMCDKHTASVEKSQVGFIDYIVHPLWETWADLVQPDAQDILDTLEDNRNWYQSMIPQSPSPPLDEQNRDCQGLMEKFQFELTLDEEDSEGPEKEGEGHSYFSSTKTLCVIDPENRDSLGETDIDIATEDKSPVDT

[6] = biological target: 3',5'-cyclic-AMP phosphodiesterase 4D (Homo sapiens) (UniProt Q08499); details: Sf9
Sequence of 3',5'-cyclic-AMP phosphodiesterase 4D (Homo sapiens) (Q08499 whole entry): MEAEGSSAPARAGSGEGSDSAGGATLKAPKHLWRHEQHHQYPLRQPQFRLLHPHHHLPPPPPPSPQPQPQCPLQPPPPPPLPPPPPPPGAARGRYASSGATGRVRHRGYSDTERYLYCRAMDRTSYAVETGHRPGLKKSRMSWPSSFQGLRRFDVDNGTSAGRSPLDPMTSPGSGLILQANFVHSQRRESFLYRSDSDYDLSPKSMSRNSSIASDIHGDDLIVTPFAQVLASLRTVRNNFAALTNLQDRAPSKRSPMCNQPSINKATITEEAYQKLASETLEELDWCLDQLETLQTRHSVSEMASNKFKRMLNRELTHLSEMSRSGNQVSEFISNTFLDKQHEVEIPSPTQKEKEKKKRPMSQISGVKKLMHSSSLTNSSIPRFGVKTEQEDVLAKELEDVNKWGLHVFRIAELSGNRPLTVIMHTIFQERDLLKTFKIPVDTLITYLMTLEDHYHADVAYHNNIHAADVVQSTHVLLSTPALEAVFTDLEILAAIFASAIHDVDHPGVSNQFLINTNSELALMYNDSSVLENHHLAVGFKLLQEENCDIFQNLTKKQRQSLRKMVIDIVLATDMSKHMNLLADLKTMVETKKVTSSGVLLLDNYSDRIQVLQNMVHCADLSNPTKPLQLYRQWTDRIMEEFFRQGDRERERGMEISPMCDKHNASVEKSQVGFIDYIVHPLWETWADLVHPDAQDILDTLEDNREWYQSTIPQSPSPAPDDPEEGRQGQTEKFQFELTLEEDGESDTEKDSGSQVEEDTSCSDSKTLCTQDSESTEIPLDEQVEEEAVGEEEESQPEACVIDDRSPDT

[7] = system: Cavia porcellus; assay: Inhibition of ovalbumin-induced lung eosinophilia in Dunkin-Hartley guinea pig at 0.1 umol/kg administered intratracheally 2 hrs before ovalbumin challenge; assay type: functional; details: inhaled or nasal
In short: (§3)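 Sensitized guinea pigs challenged on day 20 after first sensitization with a 1 h aerosol of OVA (10 μg/mL in saline); sham group received saline aerosol. Compound given intratracheally as a dry powder formulation 2 h or 24 h before challenge. Read-out was airway/lung eosinophil influx.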

[8] = system: Cavia porcellus; assay: Inhibition of ovalbumin-induced lung eosinophilia in Dunkin-Hartley guinea pig at 0.01 to 3 umol/kg administered intratracheally 24 hrs before ovalbumin challenge; assay type: functional, organism-based; in short: as §3
[9] = system: Cavia porcellus; assay: Inhibition of ovalbumin-induced lung eosinophilia in Dunkin-Hartley guinea pig at 1 umol/kg administered intratracheally 2 hrs before ovalbumin challenge; assay type: functional; details: inhaled or nasal; in short: as §3
[10] = biological target: T1, cGMP-dependent 3',5'-cyclic phosphodiesterase (Homo sapiens, UniProt O00408); assay: Inhibition of human platelet PDE2
T1 sequence (O00408 whole entry): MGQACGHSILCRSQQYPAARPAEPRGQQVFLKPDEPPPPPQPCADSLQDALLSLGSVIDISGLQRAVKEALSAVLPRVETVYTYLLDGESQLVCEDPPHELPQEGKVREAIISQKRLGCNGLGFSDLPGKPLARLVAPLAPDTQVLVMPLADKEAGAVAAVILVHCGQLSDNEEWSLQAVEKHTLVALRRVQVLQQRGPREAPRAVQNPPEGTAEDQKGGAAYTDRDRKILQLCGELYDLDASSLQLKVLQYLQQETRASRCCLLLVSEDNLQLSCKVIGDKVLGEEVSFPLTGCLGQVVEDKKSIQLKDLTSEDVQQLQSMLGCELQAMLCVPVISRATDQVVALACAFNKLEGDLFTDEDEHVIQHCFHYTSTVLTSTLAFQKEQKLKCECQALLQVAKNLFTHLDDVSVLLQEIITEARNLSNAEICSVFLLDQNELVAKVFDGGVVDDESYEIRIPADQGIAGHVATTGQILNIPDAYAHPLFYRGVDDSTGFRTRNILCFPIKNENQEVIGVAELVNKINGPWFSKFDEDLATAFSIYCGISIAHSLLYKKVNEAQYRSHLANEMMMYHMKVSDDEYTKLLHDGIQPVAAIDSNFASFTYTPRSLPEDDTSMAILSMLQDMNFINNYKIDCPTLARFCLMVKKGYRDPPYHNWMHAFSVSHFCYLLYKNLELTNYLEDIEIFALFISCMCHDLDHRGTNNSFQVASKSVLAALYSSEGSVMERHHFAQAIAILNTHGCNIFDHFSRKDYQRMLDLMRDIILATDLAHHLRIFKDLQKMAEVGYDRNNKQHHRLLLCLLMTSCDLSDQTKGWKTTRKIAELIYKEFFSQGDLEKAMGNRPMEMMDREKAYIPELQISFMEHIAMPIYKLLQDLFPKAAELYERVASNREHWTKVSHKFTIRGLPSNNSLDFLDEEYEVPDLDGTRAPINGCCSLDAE
In short: (§4)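 Radiometric two-step assay (modified Thompson–Appleman). PDE1 from bovine brain; PDE2, PDE3, PDE5 from human platelets; PDE6 from bovine retina. Compound tested in duplicate at five concentrations, starting at 30 μM with 1:10 serial dilution, 1% final DMSO.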

[11] = system: Cavia porcellus; assay: Inhibition of ovalbumin-induced lung eosinophilia in Dunkin-Hartley guinea pig administered intratracheally 2 hrs before ovalbumin challenge; assay type: functional; in short: as §3
[12] = Metabolic stability in lung parenchyma of COPD patients under hydrolytic/proteolytic condition; assay type: ADME, tissue-based; details: human
[13] = biological target: T2, Phosphodiesterase 4 (Homo sapiens, UniProt P27815+Q08499+Q07343+Q08493); assay: Inhibition of PDE4 isolated from human U937 cells assessed as […] by LANCE assay; assay type: cell-free; details: u-937
[14] = system: U-937; assay: Selectivity ratio of IC50 for human platelet PDE3 to IC50 for PDE4 isolated from human U937 cells; assay type: cell-based
In short: (§5)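 PDE1 from bovine brain, PDE6 from bovine retina, PDE2/3/5 from human platelets. Each was tested in a radiometric two-step assay at five concentrations, in duplicate, starting at 30 μM with 1:10 serial dilution and 1% DMSO. […] Ratio = PDEx IC50 / PDE4 IC50.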

[15] = system: Cavia porcellus; assay: Inhibition of ovalbumin-induced lung eosinophilia in Dunkin-Hartley guinea pig at 3 umol/kg administered intratracheally 2 hrs before ovalbumin challenge; assay type: functional; details: inhaled or nasal; in short: as §3
[16] = Apparent permeability across human Caco2 cells at 10 uM after 2 hrs by LC-MS/MS analysis; assay type: ADME, cell-based; details: Caco-2
In short: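 Caco-2 cells cultured 24 h, then switched to enterocyte differentiation medium for 3 days to form monolayers. Test compound 10 μM in DMEM (1% DMSO) added apically; apical pH 6.5, basolateral pH 7.4. After 2 h at 37 °C, apical, basolateral and starting solutions quantified by LC−MS/MS. Papp (nm/s) = flux/initial donor concentration; caffeine and cimetidine run as references.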

[17] = biological target: T2, Phosphodiesterase 4; assay: Inhibition of PDE4 activity in human PBMC assessed as inhibition of LPS-induced TNFalpha release after 18 hrs by ELISA
In short: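 Human PBMCs plated at 10^5 cells/well in RPMI 1640 without phenol red plus 10% FBS, at 37 °C, 5% CO2. Compound added at 10^-15 to 10^-6 M (final DMSO 0.2%), with E. coli LPS at 3 ng/mL final, for 18 h. TNFα in supernatant measured by paired-antibody ELISA. IC50 from four-parameter logistic nonlinear regression, reported with 95% confidence intervals.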

[18] = Half life in human lung slices at 1 uM after 2 hrs by LC-MS/MS analysis; assay type: ADME, tissue-based
In short: (§6)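 Fresh lung slices preincubated 1 h at 37 °C under 95% O2/5% CO2 in DMEM/F12 with 10% FCS, then incubated with compound at 1 μM in MEM-Earle without phenol red for up to 2 h. Three replicates for human slices, four for rat. Compound measured by LC−MS/MS at 0, 20, 40, 60, 90, 120 min; testosterone (n = 2) checked slice viability.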

[19] = system: U-937; assay: Selectivity ratio of IC50 for human platelet PDE2 to IC50 for PDE4 isolated from human U937 cells; assay type: cell-based; in short: as §5
[20] = Inhibition of bovine brain PDE1; set-up: species or system Bos taurus; in short: as §4
[21] = Metabolic stability in rat lung S9 fraction assessed as compound remaining at 1 uM after 1 hr by LC-MS/MS analysis; assay type: ADME; details: read-out: Stability
In short: (§7)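 Lung S9 fraction (0.5 mg protein/mL) incubated in duplicate with compound at 1 μM in Dulbecco's buffer pH 7.4, 37 °C, with 1 mM NADPH. Samples taken at 0, 15, 30, 60 min and quenched in ice-cold acetonitrile; unchanged compound measured by LC−MS/MS. Controls were no-NADPH and buffer-only incubations; 7-ethoxyresorufin 1 μM served as phase I positive control.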

[22] = biological target: T3, Phosphodiesterase 3 (Homo sapiens, UniProt Q14432+Q13370); assay: Inhibition of human platelet PDE3; in short: as §4
[23] = Metabolic stability in human lung S9 fraction assessed as compound remaining at 1 uM after 1 hr by LC-MS/MS analysis; assay type: ADME; details: read-out: Stability; in short: as §7
[24] = system: U-937; assay: Selectivity ratio of IC50 for bovine brain PDE1 to IC50 for PDE4 isolated from human U937 cells; assay type: cell-based; in short: as §5
[25] = Inhibition of bovine retina PDE6; set-up: species or system Bos taurus; in short: as §4
[26] = system: U-937; assay: Selectivity ratio of IC50 for human platelet PDE5 to IC50 for PDE4 isolated from human U937 cells; assay type: cell-based; in short: as §5
[27] = Half life in rat lung S9 fraction; assay type: ADME, tissue-based; in short: as §7
[28] = system: U-937; assay: Selectivity ratio of IC50 for bovine retina PDE6 to IC50 for PDE4 isolated from human U937 cells; assay type: cell-based; in short: as §5
[29] = Permeability across apical to basolateral side in human Calu3 cells at 1.5 to 7 uM up to 120 mins by LC-MS/MS analysis; assay type: ADME, cell-based; details: calu-3, 2 h
In short: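 Calu-3 cells grown on Transwell filters in MEM at 37 °C, 5% CO2, for 3 days plus a further 11–27 days until confluent. Compound added apically at 1.5, 3.5 and 7 μM. Receiver compartment sampled at 0, 30, 60, 90, 120 min; quantified by LC−MS/MS.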

[30] = Plasma protein binding in human at 5 uM after 5 hrs by LC-MS/MS analysis; assay type: ADME, cell-free; details: read-out: PPB (converted); in short: as §1
[31] = Half life in human lung S9 fraction; assay type: ADME, tissue-based; in short: as §7
[32] = system: Cavia porcellus; assay: Inhibition of ovalbumin-induced lung eosinophilia in Dunkin-Hartley guinea pig at 0.01 umol/kg administered intratracheally 2 hrs before ovalbumin challenge; assay type: functional; details: inhaled or nasal; in short: as §3
[33] = Half life in rat lung slices at 1 uM after 2 hrs by LC-MS/MS analysis; assay type: ADME, tissue-based; in short: as §6
[34] = biological target: T3, Phosphodiesterase 3; assay: Inhibition of human platelet PDE3 at 10 uM
[35] = biological target: T1, cGMP-dependent 3',5'-cyclic phosphodiesterase; assay: Inhibition of human platelet PDE2 at 10 uM
[36] = biological target: cGMP-specific 3',5'-cyclic phosphodiesterase PDE5 (Homo sapiens) (UniProt O76074); assay: Inhibition of human platelet PDE5 at 10 uM
[37] = system: Cavia porcellus; assay: Inhibition of ovalbumin-induced lung eosinophilia in Dunkin-Hartley guinea pig at 0.3 umol/kg administered intratracheally 2 hrs before ovalbumin challenge; assay type: functional; details: inhaled or nasal; in short: as §3

logD [1]: 4.48 | fraction unbound at 5 h, 5 µM [2]: 0.008 | remaining at 1 h, 5 µM [3]: 100% | remaining at 1 h, 5 µM [4]: 100% | T1/2 [5]: > 20 h | T1/2 [6]: > 20 h | IC50 [10]: > 1000 nM | Stability [12]: Stable | IC50 [13]: 0.04 nM | Papp at 2 h, 10 µM [16]: < 1 ×10⁻⁶ cm/s | IC50 [17]: 0.06 nM | half-life at 1 µM [18]: 237 min | IC50 [20]: > 1000 nM | remaining at 1 h, 1 µM [21]: 88% | IC50 [22]: > 1 µM | remaining at 1 h, 1 µM [23]: 100% | IC50 [25]: > 1000 nM | half-life [27]: 189 min | permeability [29]: impermeable | fraction unbound at 5 h, 5 µM [30]: 0.0002 | half-life [31]: > 280 min | half-life at 1 µM [33]: 172 min
Structure (SMILES): CS(=O)(=O)Nc1ccc(C(=O)O[C@@H](Cc2c(Cl)c[n+]([O-])cc2Cl)c2ccc(OC(F)F)c(OCC3CC3)c2)cc1OCC1CC1
inhibition in vivo at 0.1 µmol/kg [7]: 66% | inhibition [8]: Active | inhibition in vivo at 1 µmol/kg [9]: 83% | inhibition [11]: Dose-dependent effect | ED50 ([11]; inhaled or nasal): 0.016 µmol/kg | Ratio IC50 [14]: > 20000 | inhibition in vivo at 3 µmol/kg [15]: 100% | Ratio IC50 [19]: > 20000 | Ratio IC50 [24]: > 20000 | Ratio IC50 [26]: > 20000 | Ratio IC50 [28]: > 20000 | inhibition in vivo at 0.01 µmol/kg [32]: 47%

IC50 [13]: 3.45 nM | inhibition [34]: 18% | inhibition [35]: 0% | inhibition [36]: 58%
Structure (SMILES): O=C(OC(Cc1c(Cl)cncc1Cl)c1ccc(OC(F)F)c(OCC2CC2)c1)c1ccc(OC(F)F)c(OCC2CC2)c1 (racemic)

logD [1]: 4.27
Structure (SMILES): Cc1ccc(O)c(C(=O)N[C@H]2CC[C@@H](NC(=O)c3cc(F)cnc3Oc3ccc(F)c(F)c3)CC2)c1 [UK-500001]

logD [1]: 4.43
Structure (SMILES): C[C@@H]1C[C@H]2[C@@H]3C[C@H](F)C4=CC(=O)C=C[C@]4(C)[C@@]3(F)[C@@H](O)C[C@]2(C)[C@@]1(OC(=O)c1ccco1)C(=O)SCF [FLUTICASONE FUROATE]
inhibition in vivo at 0.3 µmol/kg [37]: 90%

IC50 [13]: 0.06 nM | IC50 [17]: 0.38 nM
Structure (SMILES): COc1cc(C(=O)O[C@@H](Cc2c(Cl)c[n+]([O-])cc2Cl)c2ccc(OC(F)F)c(OCC3CC3)c2)ccc1NS(C)(=O)=O

IC50 [13]: 0.05 nM | IC50 [17]: 0.04 nM
Structure (SMILES): COc1ccc(C(=O)O[C@@H](Cc2c(Cl)c[n+]([O-])cc2Cl)c2ccc(OC(F)F)c(OCC3CC3)c2)cc1OCC1CC1

IC50 [13]: 0.13 nM | IC50 [17]: 0.12 nM
Structure (SMILES): CS(=O)(=O)Nc1cc(C(=O)O[C@@H](Cc2c(Cl)c[n+]([O-])cc2Cl)c2ccc(OC(F)F)c(OCC3CC3)c2)ccc1OCC1CC1
